Assay results gathered from unrelated publications.
pIC50: −log10 of the molar value.
Effect on: cell growth or viability

SMILES	cell line	assay	setting	pIC50
Cc1sc2c(c1C)C(c1ccc(Cl)cc1)=N[C@@H](CC(=O)NCCCCCCCCNC(=O)COc1cccc3c1C(=O)N(C1CCC(=O)NC1=O)C3=O)c1nnc(C)n1-2 (stereo partly shown)	Jurkat	ATP luminescence	72 h	7.41
CC1(C)CCC(c2ccc(Cl)cc2)=C(CN2CCN(c3ccc(C(=O)NS(=O)(=O)c4ccc(N[C@H](CCN5CCOCC5)CSc5ccccc5)c(S(=O)(=O)C(F)(F)F)c4)cc3)CC2)C1	human Platelet	MTS	24 h	8.19
COc1ccc(-c2cc(C(=O)Nc3ccccc3)c3cc(-c4ccccc4)ccc3n2)cc1	MIA PaCa-2	MTT	48 h	4.32
CN1CCC(NC(=O)c2ccc(-c3cc(-c4ccsc4)c4oc5c(c4c3)CCN(C(=O)/C=C/c3ccc(N)nc3)C5)nn2)C(F)(F)C1 (stereo not shown)	MIA PaCa-2	CCK-8	72 h	6.19
C=C(F)C(=O)N1CCN(c2nc(OC[C@@H]3CCCN3C)nc3c2CCN(c2cccc4cccc(Cl)c24)C3)C[C@@H]1CC#N	SW837	ATP luminescence		7.06
COc1ccc(-c2cc(C(=O)Nc3ccccc3)c3cc(-c4cc(F)ccc4OC)ccc3n2)cc1	MIA PaCa-2	MTT	48 h	< 4.30
COc1cc2c3c(n(CCCNC(C)C)c(=O)c2cc1OC)-c1nc2c(cc1C3=O)OCO2	MOLT-4	MTS	72 h	7.72
C=CC(=O)N1CCN(c2nc(=O)n(-c3c(C)ccnc3C(C)C)c3nc(-c4c(O)cccc4F)c(F)cc23)[C@@H](C)C1	MIA PaCa-2	ATP luminescence		7.63
COc1ccc(F)cc1-c1ccc2nc(-c3ccccc3)cc(C(=O)Nc3ccccc3)c2c1	MIA PaCa-2	MTT	48 h	< 4.30
COc1cc2c3c(n(CCCn4ccnc4)c(=O)c2cc1OC)-c1nc2c(cc1C3=O)OCO2	MOLT-4	MTS	72 h	7.37
C[C@H](CCC(=O)O)[C@H]1CC[C@H]2[C@@H]3CC[C@@H]4C[C@H](O)CC[C@]4(C)[C@H]3CC[C@]12C	LNCaP	MTT	72 h	4.18
COc1cc2c3c(n(CCCNCCO)c(=O)c2cc1OC)-c1nc2c(cc1C3=O)OCO2	MOLT-4	MTS	72 h	7.92
COc1ccc(-c2cc(C(=O)Nc3ccccc3)c3cc(-c4ccc(Cl)cc4)ccc3n2)cc1	MIA PaCa-2	MTT	48 h	< 4.30
Nc1ccc(/C=C/C(=O)N2CCc3c(oc4c(-c5ccc(F)cc5)cc(-c5cnc(C(=O)N6CCC(F)(F)CC6)nc5)cc34)C2)cn1	MIA PaCa-2	CCK-8	72 h	5.87
COc1cc2c3c(n(CCCN4CCOCC4)c(=O)c2cc1OC)-c1nc2c(cc1C3=O)OCO2	MOLT-4	MTS	72 h	6.95
Nc1ccc(/C=C/C(=O)N2CCc3c(oc4c(-c5ccc(F)cc5)cc(-c5ccc(C(=O)N6CCC(F)(F)CC6)nn5)cc34)C2)cn1	MIA PaCa-2	CCK-8	72 h	6.64
COc1ccc(-c2cc(C(=O)Nc3ccccc3)c3cc(-c4cc(C)ccc4F)ccc3n2)cc1	MIA PaCa-2	MTT	48 h	< 4.30
CCNCCCn1c2c(c3cc(OC)c(OC)cc3c1=O)C(=O)c1cc3c(nc1-2)OCO3	KMS-27	MTS	72 h	6.85
CN1CCC(NC(=O)c2ccc(-c3cc(C4CC4)c4oc5c(c4c3)CCN(C(=O)/C=C/c3ccc(N)nc3)C5)nn2)C(F)(F)C1 (stereo not shown)	MIA PaCa-2	CCK-8	72 h	5.72
